The species named for data set [1] is Homo sapiens. The data set is described as follows: Selectivity ratio of IC50 for Aurora B (unknown origin) to IC50 for Aurora A (unknown origin).
In data set [2] the test system is Mus musculus. The data set is described as follows: Toxicity in BALB/c athymic nude mouse xenografted with human MDA-MB-231 cells assessed as effect on MCH level at 30 mg/kg, ig administered every 2 days for 18 days measured post last dose. The format is organism-based. Particulars: in vivo, po. An outline of the steps:
(§1)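 After the 18-day intragastric course (every 2 days), blood cell counts taken from untreated, vehicle and dosed mice; groups compared by unpaired two-tailed t-test; mean ±SD, n=4.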

For data set [3], the target named is T1, Aurora kinase A (Homo sapiens) (UniProt O14965).
T1 sequence (whole entry): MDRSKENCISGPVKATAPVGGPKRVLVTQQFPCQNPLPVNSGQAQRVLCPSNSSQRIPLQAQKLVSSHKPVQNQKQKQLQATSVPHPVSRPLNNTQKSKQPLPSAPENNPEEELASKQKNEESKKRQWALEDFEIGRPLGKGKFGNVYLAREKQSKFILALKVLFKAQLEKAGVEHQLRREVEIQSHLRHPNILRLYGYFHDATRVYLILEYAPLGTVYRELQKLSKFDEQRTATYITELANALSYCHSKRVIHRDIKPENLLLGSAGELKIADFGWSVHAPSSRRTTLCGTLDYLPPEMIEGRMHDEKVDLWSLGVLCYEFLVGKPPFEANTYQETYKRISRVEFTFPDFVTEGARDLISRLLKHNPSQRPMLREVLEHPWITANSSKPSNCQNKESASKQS
The data set can be described thus: Inhibition of Aurora A phosphorylation at Thr288 residue in human 293T cells at 1 uM after 24 hrs by western blot analysis. The format is cell-based. An outline of the steps:
(§2)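 293T cells treated 24 h with increasing doses or 0.1% DMSO control; lysates probed by Western blot for p-Aurora A (Thr288) and p-histone H3 (Ser10), with GAPDH as loading control.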
A general note: A western blot detects proteins with antibodies after separation by electrophoresis.

The test system of data set [4] is MDA-MB-231. The data set can be described thus: Antitumor activity against human MDA-MB-231 cells xenografted in BALB/c athymic nude mouse assessed as tumor weight at 30 mg/kg, ig administered every 2 days for 18 days (reference value: 1.7 +/- 0.84 g). The data set is classed as functional. An outline of the steps:
(§3)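 Nude mice with established MDA-MB-231 xenografts dosed intragastrically every 2 days for 18 days; vehicle control group; n=4 per group. Tumor volume estimated over time and compared by two-way repeated-measures ANOVA; dissected tumors weighed at end. Data as mean ±SD.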
(In general: A xenograft is tissue or cells of one species grown in another, often human tumour cells in immunodeficient mice.)

Data set [5] has as its system Mus musculus. The data set can be described thus: Toxicity in BALB/c athymic nude mouse xenografted with human MDA-MB-231 cells assessed as body weight loss at 30 mg/kg, ig administered every 2 days for 18 days measured during compound dosing. The format is organism-based. Particulars: in vivo, po. An outline of the steps: (§4)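 Xenograft-bearing nude mice dosed intragastrically every 2 days for 18 days; body weight tracked throughout. After treatment ended, liver, lung, kidney and spleen weighed in untreated, vehicle and dosed groups; unpaired two-tailed t-test; mean ±SD, n=4.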

In data set [6] the test system is Mus musculus. The data set can be described thus: Toxicity in BALB/c athymic nude mouse xenografted with human MDA-MB-231 cells assessed as effect on HGB level at 30 mg/kg, ig administered every 2 days for 18 days measured post last dose. The format is organism-based. Particulars: in vivo, po. The procedure, abridged: as §1
Data set [7] relates to MDA-MB-231. The data set can be described thus: Cell cycle arrest in human MDA-MB-231 cells assessed as accumulation at G2/M phase after 24 hrs by propidium iodide staining based flow cytometry. The format is functional. An outline of the steps: (§5)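 MDA-MB-231 cells exposed to test compound at indicated doses, MLN8237, or 0.1% DMSO control for 24 h; cell-cycle distribution, including G2/M and 4N/8N populations, read by flow cytometry.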
Background: A flow cytometer gives signals particle by particle.

Data set [8] relates to MOLT-4. The data set can be described thus: Antiproliferative activity against human MOLT4 cells after 48 hrs by CCK8 assay. The data set is classed as functional, cell-based. The following applies: Homo sapiens, MOLT-4, 48 h; read-out: IC50.
For data set [9], the system named is MDA-MB-231. The data set can be described thus: Cell cycle arrest in human MDA-MB-231 cells assessed as accumulation of cells with 4N/8N DNA content after 24 hrs by propidium iodide staining based flow cytometry. The data set is classed as functional. The procedure, abridged:
as §5

Data set [10] concerns HeLa. The data set can be described thus: Antiproliferative activity against human HeLa cells after 48 hrs by CCK8 assay. The data set is classed as functional, cell-based. The following applies: Homo sapiens, HeLa, 48 h; read-out: IC50.
Data set [11] concerns the target T1, Aurora kinase A (Homo sapiens). The data set is described as follows: Inhibition of Aurora A phosphorylation at Thr288 residue in human 293T cells at 1 to 2 uM after 24 hrs by western blot analysis. The format is cell-based. The procedure, abridged: as §2
The test system of data set [12] is Mus musculus. The data set can be described thus: Toxicity in BALB/c athymic nude mouse xenografted with human MDA-MB-231 cells assessed as effect on liver weight at 30 mg/kg, ig administered every 2 days for 18 days measured post last dose. Particulars: in vivo, po. The data set is classed as organism-based. An outline of the steps: as §4
Data set [13] concerns Mus musculus. The data set is described as follows: Toxicity in BALB/c athymic nude mouse xenografted with human MDA-MB-231 cells assessed as effect on PLT level at 30 mg/kg, ig administered every 2 days for 18 days measured post last dose. The format is organism-based. The following applies: in vivo, po. The procedure, abridged:
as §1

Data set [14] concerns MDA-MB-231. The data set is described as follows: Induction of apoptosis in human MDA-MB-231 cells assessed as annexin-V positive cells at 5 uM after 48 hrs by Annexin-V-FITC/propidium iodide staining based flow cytometry (reference value: 15.46 +/- 1.18%). The format is functional.
The test system of data set [15] is MCF7. The data set is described as follows: Antiproliferative activity against human MCF7 cells after 48 hrs by CCK8 assay. The format is functional, cell-based. The following applies: Homo sapiens, MCF7, 48 h; read-out: IC50.
Data set [16] concerns the target Aurora kinase B (Homo sapiens, UniProt Q96GD4). The data set can be described thus: Inhibition of Aurora B (unknown origin) using FAM-labelled peptide as substrate pretreated for 10 mins followed by substrate addition and measured after 60 mins by fluorescence assay. The procedure, abridged: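 Kinase IC50 values are the mean of at least two independent experiments; selectivity is the Aurora A/B ratio of these IC50s.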

For data set [17], the system named is MDA-MB-231. The data set can be described thus: Antitumor activity against human MDA-MB-231 cells xenografted in BALB/c athymic nude mouse assessed as tumor growth inhibition at 30 mg/kg, ig administered every 2 days for 18 days relative to control. The format is functional. Particulars: MDA-MB-231, po, read-out: TGI. The procedure, abridged: as §3
Data set [18] deals with MDA-MB-231. The data set can be described thus: Induction of morphological changes in human MDA-MB-231 cells assessed as monopolar/multipolar spindle formation at 1 uM by DAPI staining based microscopic analysis. The data set is classed as functional, cell-based. An outline of the steps: (§6)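 MDA-MB-231 cells incubated 24 h with 1 µM compound or 0.1% DMSO; immunofluorescence imaging of centrosomes, spindles and nuclei at ×1000 to score spindle polarity and chromosome alignment at the metaphase plate.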

The test system of data set [19] is MDA-MB-231. The data set can be described thus: Antiproliferative activity against human MDA-MB-231 cells after 48 hrs by CCK8 assay. The format is functional, cell-based. The following applies: MDA-MB-231, 48 h.
Data set [20] concerns DU-145. The data set can be described thus: Antiproliferative activity against human DU145 cells after 48 hrs by CCK8 assay. The data set is classed as functional, cell-based. Particulars: DU-145, 48 h.
The subject of data set [21] is MDA-MB-231. The data set can be described thus: Antitumor activity against human MDA-MB-231 cells xenografted in BALB/c athymic nude mouse assessed as reduction in tumor size at 30 mg/kg, ig administered every 2 days for 18 days. The data set is classed as functional, organism-based. An outline of the steps: as §3
The subject of data set [22] is MDA-MB-231. The data set can be described thus: Induction of morphological changes in human MDA-MB-231 cells assessed as defects in chromosomal alignment at 1 uM by DAPI staining based microscopic analysis. The data set is classed as functional, cell-based. An outline of the steps:
as §6

Data set [23] deals with Mus musculus. The data set can be described thus: Toxicity in BALB/c athymic nude mouse xenografted with human MDA-MB-231 cells assessed as effect on MCHC level at 30 mg/kg, ig administered every 2 days for 18 days measured post last dose. The data set is classed as organism-based. Particulars: in vivo, po. The procedure, abridged: as §1
Data set [24] deals with MDA-MB-231. The data set can be described thus: Inhibition of colony formation in human MDA-MB-231 cells assessed as reduction in number of colonies at 3 uM after 7 days by crystal violet staining based assay. The format is functional, cell-based. The procedure, abridged: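 Colony formation of MDA-MB-231 cells grown 7 days with 3 µM compound or 0.1% DMSO; colony numbers counted and compared against control.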

Data on one molecule can be found in ChEMBL document CHEMBL4270643, “Structure-based drug design: Synthesis and biological evaluation of quinazolin-4-amine derivatives as selective Aurora A kinase inhibitors” (Eur J Med Chem, 2018).

Calls of active or inactive are those of the source. The calls are words filed in the database; no cut-off is given here.

Chain of Aurora kinase B (Q96GD4 whole entry): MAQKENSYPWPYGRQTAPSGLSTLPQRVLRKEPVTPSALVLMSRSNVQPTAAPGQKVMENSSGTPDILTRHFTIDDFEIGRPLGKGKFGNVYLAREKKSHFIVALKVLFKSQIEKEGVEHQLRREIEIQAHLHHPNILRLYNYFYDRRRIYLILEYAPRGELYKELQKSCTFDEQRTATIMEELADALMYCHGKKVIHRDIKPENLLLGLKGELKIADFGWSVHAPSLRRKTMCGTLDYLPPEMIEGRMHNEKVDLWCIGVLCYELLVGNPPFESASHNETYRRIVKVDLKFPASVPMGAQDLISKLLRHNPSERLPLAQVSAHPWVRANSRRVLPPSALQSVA

As to `CCOC(=O)C1CCN(c2ccc3c(Nc4cc(C)[nH]n4)nc(-c4ccccc4)nc3c2)CC1`, in data set [1], the Ratio IC50 is 66. Further, the Activity entry is “Non-Toxic” in data set [2]; 0.85 g in [4]; “Non-Toxic” in data set [5]; “Non-Toxic” in [6]; “Dose-dependent effect” in data set [7]; “Dose-dependent effect” in [9]. The Activity result in [12] is “Non-Toxic”; in data set [13], “Non-Toxic”; in data set [14] it was 47.1%; in data set [23], “Non-Toxic”. For the same molecule, the inhibition result in [3] and in data set [11] was “Active” throughout. In addition, the IC50 is 0.821 µM in data set [8]; 0.45 µM in [10]; 2.23 µM in data set [15]; 2.52 µM in data set [16]; 1.19 µM in data set [19]; 2.05 µM in data set [20]. Moreover, the inhibition in vivo at 30 mg/kg in data set [17] was 45%. The result in [18], in data set [21], in data set [22] and in data set [24] was Active.

One may read the IC50 as the concentration that gives 50% inhibition.
